# Measured values reported in ChEMBL document CHEMBL2434850, “Synthesis and antibacterial activity of novel modified 5-O-mycaminose 14-membered ketolides” (2013).
# Key:
# Type in all cases: functional
# [1] = test system: Staphylococcus aureus; assay: Antibacterial activity against methicillin-resistant Staphylococcus aureus ATCC 33591 by broth microdilution method
# Outline: (§1)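 MIC determined by broth microdilution following CLSI recommendations; strain is a methicillin-resistant S. aureus (MRSA).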
# [2] = test system: Staphylococcus epidermidis; assay: Antibacterial activity against methicillin-sensitive Staphylococcus epidermidis ATCC 12228 by broth microdilution method
# Outline: (§2)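 Value is the minimum inhibitory concentration (MIC), determined by broth microdilution following CLSI recommendations. Strains ATCC 29213, 15 and 09-06 are methicillin-sensitive S. aureus; ATCC 12228 and 09-9 are methicillin-sensitive S. epidermidis.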
# [3] = test system: Staphylococcus epidermidis; assay: Antibacterial activity against methicillin-sensitive Staphylococcus epidermidis 09-9 by broth microdilution method; outline: as §2
# [4] = test system: Staphylococcus aureus; assay: Antibacterial activity against methicillin-resistant Staphylococcus aureus 09-13 by broth microdilution method; outline: as §1
# [5] = test system: Staphylococcus aureus; assay: Antibacterial activity against methicillin-sensitive Staphylococcus aureus 15 by broth microdilution method; outline: as §2
# [6] = test system: Staphylococcus aureus; assay: Antibacterial activity against methicillin-sensitive Staphylococcus aureus 09-6 by broth microdilution method; outline: as §2
# [7] = test system: Staphylococcus aureus; assay: Antibacterial activity against methicillin-sensitive Staphylococcus aureus ATCC 29213 by broth microdilution method; outline: as §2
# [8] = test system: Staphylococcus epidermidis; assay: Antibacterial activity against methicillin-resistant Staphylococcus epidermidis 09-3 by broth microdilution method
Compound,MIC [1] [mg/L],MIC [2] [mg/L],MIC [3] [mg/L],MIC [4] [mg/L],MIC [5] [mg/L],MIC [6] [mg/L],MIC [7] [mg/L],MIC [8] [mg/L]
CC[C@H]1OC(=O)[C@H](C)C(=O)[C@H](C)[C@@H](O[C@@H]2O[C@H](C)[C@@H](OC(=O)NCCc3ccccc3)[C@H](N(C)C)[C@H]2O)[C@@](C)(OC)C[C@@H](C)/C(=N\O)[C@H](C)[C@H]2OC(=O)O[C@@]21C,> 32,0.5,2,> 32,1,1,1,> 32
CC[C@H]1OC(=O)[C@H](C)C(=O)[C@H](C)[C@@H](O[C@@H]2O[C@H](C)[C@@H](OC(=O)NCCc3ccccc3)[C@H](N(C)C)[C@H]2O)[C@@](C)(OC)C[C@@H](C)/C(=N\OC(=O)NCCc2ccccc2)[C@H](C)[C@H]2OC(=O)O[C@@]21C,> 32,> 32,> 32,> 32,> 32,> 32,> 32,> 32
CC[C@H]1OC(=O)[C@H](C)C(=O)[C@H](C)[C@@H](O[C@@H]2O[C@H](C)[C@@H](OC(=O)Nc3ccc(C(F)(F)F)cc3)[C@H](N(C)C)[C@H]2O)[C@@](C)(OC)C[C@@H](C)/C(=N\O)[C@H](C)[C@H]2OC(=O)O[C@@]21C,> 32,32,> 32,> 32,> 32,> 32,> 32,> 32
CC[C@H]1OC(=O)[C@H](C)C(=O)[C@H](C)[C@@H](O[C@@H]2O[C@H](C)[C@@H](OC(=O)NC3CCCCC3)[C@H](N(C)C)[C@H]2O)[C@@](C)(OC)C[C@@H](C)/C(=N\OC(=O)NC2CCCCC2)[C@H](C)[C@H]2OC(=O)O[C@@]21C,> 32,32,> 32,> 32,> 32,> 32,32,> 32
CCCCCNC(=O)O/N=C1\[C@H](C)C[C@](C)(OC)[C@H](O[C@@H]2O[C@H](C)[C@@H](OC(=O)NCCCCC)[C@H](N(C)C)[C@H]2O)[C@@H](C)C(=O)[C@@H](C)C(=O)O[C@H](CC)[C@@]2(C)OC(=O)O[C@@H]2[C@H]1C,> 64,> 64,> 64,> 64,> 64,> 64,> 64,> 64
CC[C@H]1OC(=O)[C@H](C)C(=O)[C@H](C)[C@@H](O[C@@H]2O[C@H](C)[C@@H](OC(=O)NCCCl)[C@H](N(C)C)[C@H]2O)[C@@](C)(OC)C[C@@H](C)/C(=N\OC(=O)NCCCl)[C@H](C)[C@H]2OC(=O)O[C@@]21C,> 32,> 32,> 32,> 32,> 32,> 32,> 32,> 32
CC[C@H]1OC(=O)[C@H](C)C(=O)[C@H](C)[C@@H](O[C@@H]2O[C@H](C)[C@@H](O)[C@H](N(C)C)[C@H]2O)[C@@](C)(OC)C[C@@H](C)/C(=N\O)[C@H](C)[C@H]2OC(=O)O[C@@]21C,> 64,2,2,> 64,> 64,2,2,> 64
CC[C@H]1OC(=O)[C@H](C)[C@@H](O[C@H]2C[C@@](C)(OC)[C@@H](O)[C@H](C)O2)[C@H](C)[C@@H](O[C@@H]2O[C@H](C)C[C@H](N(C)C)[C@H]2O)[C@](C)(OC)C[C@@H](C)C(=O)[C@H](C)[C@@H](O)[C@]1(C)O [CLARITHROMYCIN],> 64,0.06,4,> 64,0.5,0.06,0.06,> 64
CC[C@H]1OC(=O)[C@H](C)C(=O)[C@H](C)[C@@H](O[C@@H]2O[C@H](C)C[C@H](N(C)C)[C@H]2O)[C@](C)(OC)C[C@@H](C)C(=O)[C@H](C)[C@H]2N(CCCCn3cnc(-c4cccnc4)c3)C(=O)O[C@]12C [TELITHROMYCIN],> 32,0.06,0.06,> 32,2,0.5,0.5,32
